The first data set can be described thus: Acylation rate constant was determined.
The molecule `CC(=O)C[C@@H](CC(=O)Oc1ccc(C#N)cc1)c1ccccc1` displayed a Ka of 58 min⁻¹.

`CC(=O)C[C@H](CC(=O)Oc1ccc(C#N)cc1)c1ccccc1` came in with a Ka of 73 min⁻¹.

On to `C=C1C[C@H](c2ccccc2)CC(=O)O1` (stereo in doubt; 1 (R)), for which the Ka was 35 min⁻¹.

Take `C=C1C[C@H](c2ccccc2)CC(=O)O1` (stereo in doubt; 1 (S)): the Ka came to 17 min⁻¹.

The next data set in a line: Binding constant of the compound.
Regarding `CC(=O)C[C@@H](CC(=O)Oc1ccc(C#N)cc1)c1ccccc1`, the Ks stood at 91 µM.

In turn, `CC(=O)C[C@H](CC(=O)Oc1ccc(C#N)cc1)c1ccccc1` had a Ks of 630 µM.

`C=C1C[C@H](c2ccccc2)CC(=O)O1` (stereo in doubt; 1 (R)): the Ks is 51 µM.

As to `C=C1C[C@H](c2ccccc2)CC(=O)O1` (stereo in doubt; 1 (S)), the Ks was determined as 8 µM.

A further data set is described as follows: kd ratio measured as the kd(fast)/kd(slow) values. The format is ADME. In a few lines: (§1)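 Proflavin displacement: ester 90 μM (from DMSO) added to α-chymotrypsin 90 μM and proflavin 9 μM (final) in 0.1 M phosphate pH 7.2 at 25 °C. Return of A466 was followed, and the slope of semilog absorbance versus time gave kd. Racemic esters gave biphasic curves yielding kd(fast) and kd(slow), and their ratio approximates deacylation enantioselectivity.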
For `N#CCC(CC(=O)Oc1ccc([N+](=O)[O-])cc1)c1ccccc1` (stereo not given), the Ratio was 257.

As for `CC(=O)CC(CC(=O)Oc1ccc([N+](=O)[O-])cc1)c1ccccc1` (stereo not given), the Ratio was determined as 42.

As to `O=CCC(CC(=O)Oc1ccc([N+](=O)[O-])cc1)c1ccccc1` (stereo not given), the Ratio is 180.

Regarding `CC(=O)OC(CC(=O)Oc1ccc([N+](=O)[O-])cc1)c1ccccc1` (stereo not given), the Ratio is 7.

Consider `CC(=O)N[C@@H](CC(=O)Oc1ccc([N+](=O)[O-])cc1)c1ccccc1`, for which the Ratio is 785.

In the case of `COC(=O)CC(CC(=O)Oc1ccc([N+](=O)[O-])cc1)c1ccccc1` (stereo not given), the Ratio worked out at 49.

In the case of `O=C(CC(NC(=O)c1ccccc1)c1ccccc1)Oc1ccc([N+](=O)[O-])cc1` (stereo not given), the Ratio is listed as 1200.

With `CCC(=O)NC(CC(=O)Oc1ccc([N+](=O)[O-])cc1)c1ccccc1` (stereo not given), the Ratio stood at 1500.

Take `C=C(C)C[C@@H](CC(=O)Oc1ccc([N+](=O)[O-])cc1)c1ccccc1`: the Ratio is 3.

`O=CNC(CC(=O)Oc1ccc([N+](=O)[O-])cc1)c1ccccc1` (stereo not given): the Ratio turned out to be 92.

Regarding `C=C(C)C[C@H](CC(=O)Oc1ccc([N+](=O)[O-])cc1)c1ccccc1`, the Ratio stood at 3.

For the molecule `NC(=O)CC(CC(=O)Oc1ccc([N+](=O)[O-])cc1)c1ccccc1` (stereo not given), the Ratio is 31.

Consider `C=C1C[C@H](c2ccccc2)CC(=O)O1` (stereo in doubt; 1 (S)), for which the Ratio is on record as 59.

The next data set in a line: Second order rate constant for acylation( ka/Ks). The format is ADME. In a few lines:
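Competitive substrate assay with α-chymotrypsin (25 nM, active-site titrated) in 0.1 M phosphate buffer pH 7.2, 25 °C. MeO-Suc-Ala-Ala-Pro-Phe pNA was at 128 μM with ester at 10–350 μM, DMSO present. A410 followed for up to 300 s, and k_obs came from semilog plots in triplicate. ka and KS were obtained from I0/k_obs versus I0 by Main's equation (KM 50 μM).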
As for `CC(=O)C[C@@H](CC(=O)Oc1ccc(C#N)cc1)c1ccccc1`, the Ratio turned out to be 11000 M⁻¹ s⁻¹.

In the case of `CC(=O)C[C@H](CC(=O)Oc1ccc(C#N)cc1)c1ccccc1`, the Ratio is 2000 M⁻¹ s⁻¹.

Take `C=C1C[C@H](c2ccccc2)CC(=O)O1` (stereo in doubt; 1 (R)): the Ratio was 12000 M⁻¹ s⁻¹.

`C=C1C[C@H](c2ccccc2)CC(=O)O1` (stereo in doubt; 1 (S)): the Ratio was 38000 M⁻¹ s⁻¹.

A short description of another data set: Deacylation rate constant(Kd slow) was determined by proflavin displacement assay. In a few lines:
as §1
On to `N#CCC(CC(=O)Oc1ccc([N+](=O)[O-])cc1)c1ccccc1` (stereo not given), for which the Kd was 0.000583 s⁻¹.

`C=C(C)C[C@H](CC(=O)O)c1ccccc1`: the Kd came out at 3.83e-05 s⁻¹.

In turn, `CC(=O)CC(CC(=O)Oc1ccc([N+](=O)[O-])cc1)c1ccccc1` (stereo not given) showed a Kd of 6e-05 s⁻¹.

Molecule `O=CCC(CC(=O)Oc1ccc([N+](=O)[O-])cc1)c1ccccc1` (stereo not given) came in with a Kd of 8.3e-05 s⁻¹.

For the molecule `CC(C)CC(CC(=O)Oc1ccc([N+](=O)[O-])cc1)c1ccccc1` (stereo not given), the Kd is 0.0016 s⁻¹.

The molecule `CC(=O)OC(CC(=O)Oc1ccc([N+](=O)[O-])cc1)c1ccccc1` (stereo not given) gave a Kd of 0.00017 s⁻¹.

With `CC(=O)N[C@@H](CC(=O)Oc1ccc([N+](=O)[O-])cc1)c1ccccc1`, the Kd turned out to be 0.00033 s⁻¹.

In turn, `O=C1CC(c2ccccc2)CC(=O)O1` came in with a Kd of 0.0034 s⁻¹.

Molecule `O=C(CCc1ccccc1)Oc1ccc([N+](=O)[O-])cc1` came in with a Kd of 0.25 s⁻¹.

On to `COC(=O)CC(CC(=O)Oc1ccc([N+](=O)[O-])cc1)c1ccccc1` (stereo not given), for which the Kd amounted to 0.0008 s⁻¹.

The molecule `O=C(CC(NC(=O)c1ccccc1)c1ccccc1)Oc1ccc([N+](=O)[O-])cc1` (stereo not given) had a Kd of 0.000417 s⁻¹.

Consider `CCC(=O)NC(CC(=O)Oc1ccc([N+](=O)[O-])cc1)c1ccccc1` (stereo not given), for which the Kd is 4.83e-05 s⁻¹.

Consider `O=CNC(CC(=O)Oc1ccc([N+](=O)[O-])cc1)c1ccccc1` (stereo not given), for which the Kd amounted to 0.00065 s⁻¹.

For `C=C(C)C[C@H](CC(=O)Oc1ccc([N+](=O)[O-])cc1)c1ccccc1`, the Kd amounted to 0.00112 s⁻¹.

`O=C(CC(NC(=O)C(F)(F)F)c1ccccc1)Oc1ccc([N+](=O)[O-])cc1` (stereo not given) showed a Kd of 0.000105 s⁻¹.

As to `NC(=O)CC(CC(=O)Oc1ccc([N+](=O)[O-])cc1)c1ccccc1` (stereo not given), the Kd amounted to 8.3e-05 s⁻¹.

Take `C=C(C)CC(CC(=O)Oc1ccc([N+](=O)[O-])cc1)c1ccccc1` (stereo not given): the Kd is 0.0027 s⁻¹.

Take `C=C1C[C@H](c2ccccc2)CC(=O)O1` (stereo in doubt; 1 (R)): the Kd turned out to be 4.83e-05 s⁻¹.

Another data set in a line: Deacylation rate constant(Kd fast) was determined by proflavin displacement assay. In a few lines:
as §1
`N#CCC(CC(=O)Oc1ccc([N+](=O)[O-])cc1)c1ccccc1` (stereo not given): the Kd worked out at 0.15 s⁻¹.

For `CC(=O)CC(CC(=O)Oc1ccc([N+](=O)[O-])cc1)c1ccccc1` (stereo not given), the Kd was determined as 0.0025 s⁻¹.

Molecule `O=CCC(CC(=O)Oc1ccc([N+](=O)[O-])cc1)c1ccccc1` (stereo not given) displayed a Kd of 0.015 s⁻¹.

For `CC(C)CC(CC(=O)Oc1ccc([N+](=O)[O-])cc1)c1ccccc1` (stereo not given), the Kd stood at 0.0016 s⁻¹.

Consider `CC(=O)OC(CC(=O)Oc1ccc([N+](=O)[O-])cc1)c1ccccc1` (stereo not given), for which the Kd was 0.00112 s⁻¹.

`CC(=O)N[C@@H](CC(=O)Oc1ccc([N+](=O)[O-])cc1)c1ccccc1` yielded a Kd of 0.0262 s⁻¹.

As to `O=C1CC(c2ccccc2)CC(=O)O1`, the Kd worked out at 0.0034 s⁻¹.

The molecule `O=C(CCc1ccccc1)Oc1ccc([N+](=O)[O-])cc1` registered a Kd of 0.25 s⁻¹.

`COC(=O)CC(CC(=O)Oc1ccc([N+](=O)[O-])cc1)c1ccccc1` (stereo not given) showed a Kd of 0.039 s⁻¹.

Turning to `O=C(CC(NC(=O)c1ccccc1)c1ccccc1)Oc1ccc([N+](=O)[O-])cc1` (stereo not given), the Kd stood at 0.5 s⁻¹.

`CCC(=O)NC(CC(=O)Oc1ccc([N+](=O)[O-])cc1)c1ccccc1` (stereo not given) returned a Kd of 0.0725 s⁻¹.

As to `C=C(C)C[C@@H](CC(=O)Oc1ccc([N+](=O)[O-])cc1)c1ccccc1`, the Kd stood at 0.00287 s⁻¹.

Turning to `O=CNC(CC(=O)Oc1ccc([N+](=O)[O-])cc1)c1ccccc1` (stereo not given), the Kd worked out at 0.0597 s⁻¹.

`O=C(CC(NC(=O)C(F)(F)F)c1ccccc1)Oc1ccc([N+](=O)[O-])cc1` (stereo not given) returned a Kd of 0.000105 s⁻¹.

For `NC(=O)CC(CC(=O)Oc1ccc([N+](=O)[O-])cc1)c1ccccc1` (stereo not given), the Kd came out at 0.00257 s⁻¹.

As to `C=C(C)CC(CC(=O)Oc1ccc([N+](=O)[O-])cc1)c1ccccc1` (stereo not given), the Kd stood at 0.0027 s⁻¹.

Consider `C=C1C[C@H](c2ccccc2)CC(=O)O1` (stereo in doubt; 1 (S)), for which the Kd was found to be 0.00283 s⁻¹.

These data come from ChEMBL document CHEMBL1125629, “Beta-substituted beta-phenylpropionyl chymotrypsins. Structural and stereochemical features in stable acyl enzymes” (J Med Chem, 1991).
